Experimental data: ChEMBL document CHEMBL4052686, “Synthesis and antibacterial activity of 5-methylphenanthridium derivatives as FtsZ inhibitors” (2017)
The source made the active and inactive calls. The rule behind the calls is not given here.

Legend:
Bacillus subtilis [1] = assay: Antibacterial activity against penicillin-susceptible Bacillus subtilis ATCC 9372 incubated for 24 hrs by tube-dilution method; type: functional; conditions: ATCC 9372, 24 h
Method in brief: (§1)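 MIC by tube dilution per NCCLS; B. subtilis ATCC9372, E. coli ATCC25922, P. aeruginosa ATCC27853 and S. aureus ATCC25923 are penicillin-susceptible strains.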

Escherichia coli [2] = assay: Antibacterial activity against penicillin-susceptible Escherichia coli ATCC 25922 incubated for 24 hrs by tube-dilution method; type: functional; conditions: ATCC 25922, 24 h; method in brief: as §1
Pseudomonas aeruginosa [3] = assay: Antibacterial activity against penicillin-susceptible Pseudomonas aeruginosa ATCC 27853 incubated for 24 hrs by tube-dilution method; type: functional; conditions: ATCC 27853, 24 h; method in brief: as §1
Staphylococcus aureus [4] = assay: Antibacterial activity against penicillin-susceptible Staphylococcus aureus ATCC 25923 incubated for 24 hrs by tube-dilution method; type: functional; conditions: ATCC 25923, 24 h; method in brief: as §1
Staphylococcus aureus [5] = assay: Antibacterial activity against […] Staphylococcus aureus ATCC 29213 incubated for 24 hrs by tube-dilution method; type: functional; conditions: ATCC 29213, 24 h
Method in brief: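 Broth tube-dilution MIC run as NCCLS recommends, against the […] S. aureus strain ATCC29213.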

Staphylococcus aureus [6] = assay: Antibacterial activity against penicillin-resistant Staphylococcus aureus clinical isolates incubated for 24 hrs by tube-dilution method; type: functional
[7] = tested on: Staphylococcus epidermidis; assay: Antibacterial activity against penicillin-resistant Staphylococcus epidermidis clinical isolates incubated for 24 hrs by tube-dilution method; type: functional
Streptococcus pyogenes [8] = assay: Antibacterial activity against penicillin-susceptible Streptococcus pyogenes clinical isolates incubated for 24 hrs by tube-dilution method; type: functional
Streptococcus pyogenes [9] = assay: Antibacterial activity against penicillin-resistant Streptococcus pyogenes clinical isolates incubated for 24 hrs by tube-dilution method; type: functional
Bacillus subtilis [10] = assay: Inhibition of FtsZ in penicillin-susceptible Bacillus subtilis ATCC 9372 assessed as lowest drug concentration causing inhibition of cell division incubated for 5 hrs by phase-contrast light microscopy
Method in brief: (§2)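 Cell division inhibition judged from bacterial cell morphology under phase-contrast light microscopy, scored as lowest concentration altering division; penicillin-susceptible strains B. subtilis ATCC9372, E. coli ATCC25922, P. aeruginosa ATCC27853, S. aureus ATCC25923.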

Escherichia coli [11] = assay: Inhibition of FtsZ in penicillin-susceptible Escherichia coli ATCC 25922 assessed as lowest drug concentration causing inhibition of cell division incubated for 5 hrs by phase-contrast light microscopy; method in brief: as §2
Pseudomonas aeruginosa [12] = assay: Inhibition of FtsZ in penicillin-susceptible Pseudomonas aeruginosa ATCC 27853 assessed as lowest drug concentration causing inhibition of cell division incubated for 5 hrs by phase-contrast light microscopy; method in brief: as §2
Staphylococcus aureus [13] = assay: Inhibition of FtsZ in penicillin-susceptible Staphylococcus aureus ATCC 25923 assessed as lowest drug concentration causing inhibition of cell division incubated for 5 hrs by phase-contrast light microscopy; method in brief: as §2
Sus scrofa [14] = species on record: Sus scrofa; assay: Induction of porcine tubulin polymerisation at 2 times MIC for penicillin-resistant Staphylococcus aureus by fluorescence microscopy
Method in brief: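 Polymerisation of mammalian tubulin measured with a commercial tubulin assay kit, read by fluorescence of the kit reporter, with paclitaxel as the positive control for enhanced polymerisation.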

Sus scrofa [15] = species on record: Sus scrofa; assay: Inhibition of porcine tubulin polymerisation at 256 ug/ml by fluorescence microscopy
Method in brief: (§3)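 Polymerisation of mammalian tubulin followed with a commercial tubulin assay kit using a fluorescent reporter; compounds tested at 32 µg/mL or 256 µg/mL, paclitaxel as positive control.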

Streptococcus pyogenes [16] = assay: Potency index, ratio of MIC for oxacillin sodium to MIC for test compound against penicillin-susceptible Streptococcus pyogenes clinical isolates incubated for 24 hrs by tube-dilution method; type: functional
Streptococcus pyogenes [17] = assay: Potency index, ratio of MIC for sanguinarine to MIC for test compound against penicillin-susceptible Streptococcus pyogenes clinical isolates incubated for 24 hrs by tube-dilution method; type: functional
Bacillus subtilis [18] = assay: Potency index, ratio of MIC for curcumin to MIC for test compound against penicillin-susceptible Bacillus subtilis ATCC 9372 incubated for 24 hrs by tube-dilution method; type: functional
Bacillus subtilis [19] = assay: Potency index, ratio of MIC for sanguinarine to MIC for test compound against penicillin-susceptible Bacillus subtilis ATCC 9372 incubated for 24 hrs by tube-dilution method; type: functional
Bacillus subtilis [20] = assay: Potency index, ratio of MIC for ciprofloxaxin to MIC for test compound against penicillin-susceptible Bacillus subtilis ATCC 9372 incubated for 24 hrs by tube-dilution method; type: functional
Bacillus subtilis [21] = assay: Potency index, ratio of MIC for oxacillin sodium to MIC for test compound against penicillin-susceptible Bacillus subtilis ATCC 9372 incubated for 24 hrs by tube-dilution method; type: functional
Sus scrofa [22] = species on record: Sus scrofa; assay: Inhibition of porcine tubulin polymerisation at 32 ug/ml by fluorescence microscopy; method in brief: as §3
Staphylococcus aureus [23] = assay: Potency index, ratio of MIC for curcumin to MIC for test compound against […] Staphylococcus aureus ATCC 29213 incubated for 24 hrs by tube-dilution method; type: functional
Staphylococcus aureus [24] = assay: Potency index, ratio of MIC for oxacillin sodium to MIC for test compound against […] Staphylococcus aureus ATCC 29213 incubated for 24 hrs by tube-dilution method; type: functional

SMILES	MIC (Bacillus subtilis [1]) [µg/mL]	MIC (Escherichia coli [2]) [µg/mL]	MIC (Pseudomonas aeruginosa [3]) [µg/mL]	MIC (Staphylococcus aureus [4]) [µg/mL]	MIC (Staphylococcus aureus [5]) [µg/mL]	MIC (Staphylococcus aureus [6]) [µg/mL]	MIC [7] [µg/mL]	MIC (Streptococcus pyogenes [8]) [µg/mL]	MIC (Streptococcus pyogenes [9]) [µg/mL]	MIC (Bacillus subtilis [10]) [µg/mL]	MIC (Escherichia coli [11]) [µg/mL]	MIC (Pseudomonas aeruginosa [12]) [µg/mL]	MIC (Staphylococcus aureus [13]) [µg/mL]	Activity (Sus scrofa [14])	further results
C[n+]1cc2ccccc2c2cc(OC(F)(F)F)ccc21.[Cl-]	128	> 128	> 128	128	> 128	128	128	128	128	64	> 128	> 128	128	inactive	inhibition (Sus scrofa [15]): Active
CC(C)c1cccc2c3ccccc3c[n+](C)c12.[Cl-]	4	> 128	> 128	8	64	16	64	4	8	4	> 128	> 128	8	inactive	Ratio (Streptococcus pyogenes [16]): 4; Ratio (Streptococcus pyogenes [17]): 2; Ratio (Bacillus subtilis [18]): 8; Ratio (Bacillus subtilis [19]): 2; Ratio (Bacillus subtilis [20]): 2; Ratio (Bacillus subtilis [21]): 2; inhibition (Sus scrofa [22]): Active
CSc1cccc2c3ccccc3c[n+](C)c12.[Cl-]	8	> 128	> 128	16	16	8	> 128	8	8	8	128	> 128	16	inactive	Ratio (Staphylococcus aureus [23]): 8; Ratio (Staphylococcus aureus [24]): 8
